In the library only some 4.2% were active in any assay of this set; here they are far more common.
M18AAP inhibitor: PfM18AAP inhibitors, malaria aminopeptidase, primary screen, biochemical, QFRET, recombinant enzyme. H-Glu-NHMec fluorogenic cleavage. inhibition, % at 7.35 µM. 1.2% of 290,000 active. AID 1822, 2009;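 active = inhibition above the campaign mean inhibition over all tested compounds plus 3 SD, cut at about 28% in these data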;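 note: 0% = plate median of test compound wells and 100% = 2 mM ZnCl2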
SENP1 inh: human SENP1 catalytic domain inhibitors, primary screen, biochemical, FRET, uHTS; inhibition, % at 10 µM; AID 624204, 2012; recombinant SENP1 catalytic domain, CyPet-SUMO1-YPet FRET cleavage; 0.21% of 360,000 active;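 active = inhibition at least 30% at 10 µM, raw YFP signal under a set limit, fluorescence ratio 0.5 to 1.5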;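 note: 0% = enzyme with DMSO and 100% = no enzyme wells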
Target sequence (Q9P0U3 419-644 limits assumed): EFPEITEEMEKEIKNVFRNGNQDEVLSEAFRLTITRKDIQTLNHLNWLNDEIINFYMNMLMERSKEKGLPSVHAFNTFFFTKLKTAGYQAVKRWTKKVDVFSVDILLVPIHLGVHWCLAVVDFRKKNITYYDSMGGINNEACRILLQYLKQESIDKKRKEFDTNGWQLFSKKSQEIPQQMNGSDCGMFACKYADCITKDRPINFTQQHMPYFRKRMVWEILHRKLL
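material = recombinant human SENP1 catalytic domain, His6-tagged | quantity = 20 pM enzyme | reagent = 25 nM SUMO1 FRET substrate | compound dosing = 10 µM single point, 0.5% DMSO | timing = 50 min enzyme reaction, room temperature, light-protected | detection = FRET, CFP and YFP emission | control set = no-enzyme low, enzyme-DMSO high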
CTSL1 counter: Fasciola hepatica cathepsin L1 inhibitors, primary screen, counter-screen for PFM18AAP inhibitor project, biochemical, QFRET, fluorogenic peptide substrate; recombinant F. hepatica cathepsin L1, Z-Leu-Arg-MCA fluorescence; inhibition, % at 5.96 µM; 0.49% of 300,000 active;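 active = inhibition above the mean of all tested compounds plus 3 SD, set per screening campaign, cut at about 17% in these data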;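 note: 0% = plate median of test compound wells and 100% = 1 µM Z-Phe-Ala-diazomethylketone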
AHR act: AHR activators, primary screen, cell-based, luminescence, luciferase reporter, human; Aryl hydrocarbon receptor (Homo sapiens), P35869; AHR-responsive luciferase reporter cells; activation, % at 5 µM; 2.5% of 320,000 active; in the data active = activation above about 47%;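 note: 0% = vehicle wells and 100% = reference agonist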
GAA850 FXN act: FXN promoter activators, primary screen, cell-based, luciferase luminescence, HEK293 lucGAA850. HEK293 lucGAA850 FXN promoter luciferase reporter, 24 h; percent of 10 µM SAHA response. AID 540364, 2011. activation, % at 6 µM. 0.56% of 360,000 active;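 active = activation above the average of all compounds screened plus 3 SD, cutoff fixed separately per campaign, cut at about 7.5% in these data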;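 note: 0% = DMSO wells and 100% = 10 µM SAHA wells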
HDAC3 inh: HDAC3 deacetylase inhibitors, primary screen, biochemical, fluorescence, cell-free homogeneous; AID 2718, 2010; inhibition, % at 8.3 µM; recombinant HDAC3, fluorogenic peptide/trypsin coupled; Histone deacetylase 3 (Homo sapiens), O15379; 0.15% of 320,000 active; in the data active = inhibition above about 26%, passing the limit was not always enough
Starred values were filed as active, the others as inactive; ? = inconclusive; · = no result shown.

SMILES	M18AAP inhibitor	SENP1 inh	CTSL1 counter	AHR act	GAA850 FXN act	HDAC3 inh
c1ccc(N2CCN(c3nc4ccccc4n4nnnc34)CC2)cc1	2	-16	2	73*	-1	-11
O=C(O)c1ccccc1-c1ncc(-c2ccccc2)o1	·	-1	-1	2	2	-18
Cc1ccc(NC(=S)NNC(C)(C)C)cc1	-3	2	0	6	2	11
CCOC(=O)CNC(=O)N1CCc2ccc(NC(=O)c3ccccc3OC)cc2C1	2	2	0	37	2	-1
COc1ccc(/C=C/c2c(-c3cccc(C)c3)oc3ccc(N4CCOCC4)cc23)cc1	·	-2	4	62*	0	-2
Cc1ccc2nc(SCC(=O)NC(=O)NCc3ccco3)[nH]c2c1	2	-1	3	61*	0	-11
Nn1cc(-c2ccccc2)nc1SCC(=O)Nc1ccc2c(c1)OCO2	6	0	0	69*	2	9
Cc1cc(SCc2ccccc2C)nc(=O)[nH]1	-20	-4	-2	0	2	1
O=C(Nc1ccc2c(c1)OCCO2)Nc1ccc2c(c1)OCO2	0	1	0	41	0	0
Cc1c(/C=N/O)c2ccccn2c1C(=O)c1ccc(F)cc1	7	5	2	15	4	-4
Oc1ccc(-c2cnns2)c(O)c1	99*	2	-3	13	7	10
COc1cccc(/C=N/N2CCOCC2)c1O	-9	2	-13	4	3	5
O=C(N/N=C\C=C\c1ccc2c(c1)OCO2)c1cccnc1	-8	0	3	68*	3	4
COc1ccc(NC(=S)Nc2cccc3cnccc23)cc1	2	-4	-3	27	2	-2
CCCCc1cc(=O)oc2cc(C)cc(OCC(=O)Nc3cccnc3)c12	-3	0	-4	51*	-5	0
CCc1ccc(OC2=NS(=O)(=O)c3ccccc32)cc1	1	-1	·	·	2	·
COc1ncnc2c1NC1=C(S2)C(=NCCC(=O)O)CC(C)(C)C1	21	52*	-2	13	2	8
NC(=O)c1ccsc1NC(=O)c1ccc(S(=O)(=O)N2CCCCC2)cc1	2	3	37*	-4	0	7
NC(=S)NN=Cc1c[nH]c2nccnc12	·	0	·	·	1	·
CC(=O)c1cccc(Nc2cc(C)nc3c(C)cc(C)cc23)c1	2	1	6	56*	-2	-9
COc1cccc(C(=O)Nc2nc(-c3ccc4c(c3)OCO4)cs2)c1	2	1	-3	68*	0	2
COc1cc(/C=C(\C#N)c2nc3ccc(C)cc3[nH]2)c([N+](=O)[O-])cc1OC	23	7	5	66*	2	2
COc1ccc(C)cc1Nc1nc(N)c2cc(OC)c(OC)cc2n1	4	3	4	62*	-2	-5
NC(=S)N/N=C/c1c(O)c(Br)cc2oc3c(c12)CCCC3	8	-1	22*	-1	-3	-2
CCN1C(=O)[C@@H]2[C@@H](c3ccc(-c4ccc(F)cc4)c(OC)c3)N3CCCC[C@@]3(C(=O)OC)[C@@H]2C1=O	·	-5	2	3	0	?
SMILES	M18AAP inhibitor	SENP1 inh	CTSL1 counter	AHR act	GAA850 FXN act	HDAC3 inh
O=C1C(C=NCc2ccccn2)=C(O)c2ccccc21	8	3	5	60*	6	4
Brc1ccc(CNc2nc3ccccc3n2CCN2CCCCC2)cc1	-8	1	-1	1	-1	0
Cc1c(C#N)c(N)c(C(=O)c2ccccc2)n1Cc1ccccc1	-3	-2	6	0	2	4
CCOC(=O)[C@H]1O[C@@H]1C(=O)N[C@@H](CC(C)C)C(=O)NCCC(C)C	3	3	106*	-2	1	-7
Cc1cc(C)n2nc(C(=O)NCCc3ccccc3)nc2n1	8	-2	-2	28	4	4
O=C1C(Cl)=C(Nc2ccccc2O)C(=O)N1c1ccccc1	46*	8	73*	55*	1	-2
CCOc1ccccc1NC1=C(Cl)C(=O)N(c2ccc(OC)cc2)C1=O	17	3	0	2	2	4
O=c1/c(=C/c2ccccn2)sc2nc3ccccc3n12	36*	23	2	31	4	·
CSC(=Nc1ccccc1)N=C(SCc1ccccc1)N(C)C	·	1	·	·	-11	·
Cc1[nH]c2ccccc2c1/C=N/NC(=O)CNC(=O)c1cccs1	3	1	2	9	-1	3
CCC(C)Sc1nc2c(cnn2-c2ccc(C)cc2)c(=O)[nH]1 (stereo unspecified)	0	3	1	3	1	2
COc1cccc(C(=O)NCCC(=O)NCc2cc(=O)n(C)c(=O)n2C)c1	0	0	2	0	2	-2
Cc1ccc(Nc2nc(-c3sc(C)nc3C)cs2)cc1	1	1	0	62*	-1	14
COc1cccc(-c2cc(C(=O)Nc3cccnc3)c3ccccc3n2)c1	4	-1	-4	19	-3	4
CCCCCCC(=O)N(O)C1CC(=O)N(c2ccc(Br)cc2)C1=O (stereo unspecified)	6	-3	-14	-3	1	80*
Cc1ccc(S(=O)(=O)N2CCOC2CNC(=O)C(=O)NCCN(C)C)cc1 (stereo unspecified)	1	-1	-1	3	1	3
COC(=O)c1ccc(/C=C/c2c(-c3ccc(OC)cc3)oc3ccc(N4CCOCC4)cc23)cc1	6	1	-1	30	2	5
CC1CC1C(=O)Nc1nc2ccc(Cl)cc2s1 (stereo unspecified)	·	2	0	67*	2	-7
O=C(NC(c1ccccc1)c1ccc2ccccc2n1)C1CCN(Cc2ccc(Cl)c(Cl)c2)CC1 (stereo unspecified)	·	-3	·	·	0	·
CC1(C)CC(=O)C(C2C3=C(CC(C)(C)CC3=O)Oc3ccccc32)=C(O)C1 (stereo unspecified)	4	2	17*	-3	-1	0
Cc1cc2c(C)ccc(C)c2nc1SCC(=O)c1cccs1	0	-32	5	58*	3	2
O=C(Cc1ccccc1)N/N=C/c1ccc[nH]1	-10	0	7	3	1	2
CCOC(=O)c1[nH]c2ccccc2c1NC(=O)CC	-12	4	-4	60*	1	-2
CCNC(=S)N/N=C(\C)c1cc2ccccc2o1	-1	-2	3	36	5	8
